Laboratory results published in paper PMC11370551 (bioRxiv, 2024).

Key:
Assay type in all cases: in vivo, mouse
[1] = test system: Lepob/ob obese mice; assay: Efficacy in obese Lepob/ob mice after IP injection; conditions: single IP 10 mg/kg
In short: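 Obese Lepob/ob mice got a single intraperitoneal 10 mg/kg injection of test compound; the other arm of the route comparison was subcutaneous. Body weight was tracked as % change from Day 0. Fasting blood glucose was measured. Insulin response was assessed 10 days post-injection.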

[2] = test system: female WT Swiss mice; assay: Ip-GTT in WT Swiss mice; conditions: 6 days ([…]) after single SC 10 mg/kg; glucose 2 g/kg IP; naïve 21,354 ± 431
In short: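 Female WT Swiss mice got a single subcutaneous injection of test compound at 10 mg/kg (~25 nmol). […] AUCs were compared by non-parametric t-tests.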

[3] = test system: Lepob/ob obese mice; assay: Efficacy in obese Lepob/ob mice after SC injection
In short: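 Obese Lepob/ob mice (n = 6 per compound; 3 males, 3 females) got a single subcutaneous 10 mg/kg injection. Untreated non-obese C57BL/6J mice (3 males, 3 females) gave healthy baselines. Body weight was tracked as % change from Day 0. Blood glucose was read after 6 h fasting. IP glucose tolerance: 2 g/kg after 5–6 h fast. ITT: insulin 2.5 IU/kg at 240 h, AUC0–90 min, k-ITT. Analysis: two-way ANOVA and multiparametric t-tests.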

[4] = test system: female WT Swiss mice; assay: Safety profile and MTD in female WT Swiss mice; conditions: SC
In short: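 A GLP-1 receptor agonist was injected subcutaneously into WT mice at 0.5 (~5 nmol), 3 (~30 nmol) or 10 mg/kg (~100 nmol) to check tolerability before the painting studies.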

Semaglutide
duration of sustained body weight loss [1]: up to 7 days
fasting blood glucose lowering after 10 days ([1]; 240 h p.i.): no more efficacy
Ip-GTT AUC0–120min [2]: 21,282 ± 795
body weight loss ([3]; for 3 days after single SC 10 mg/kg (~170 nmol), n = 6): about 8.3 ± 0.5%
duration of significant body weight loss ([3]; single SC 10 mg/kg): 3 days
duration of blood glucose down-regulation ([3]; single SC 10 mg/kg, both sexes combined): up to 10 days
dose from which hypoglycemia was observed ([4]; WT mice, doses 0.5, 3, 10 mg/kg): ≥ 0.5 mg/kg
MTD (maximum tolerated dose among the assessed range) ([4]; female WT Swiss mice): 10 mg/kg
